Test results as given in the array DNA melting data of Ke et al. (doi:10.1101/2024.01.08.574731).

How the values were obtained:
[1] = melting temperature; fluorescence melt of hairpins on a sequencing array, two-state fit, raised by 9.35 °C to match UV melts; details: sodium 0.088 M
How it was run: (§1)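 Cy3 fluorescence of library hairpins on a sequenced MiSeq flow cell, with annealed Cy3 and quencher oligos, was imaged in 50 mM Na-HEPES pH 8.0, 25 mM NaCl in 2.5 °C steps up to 60 °C. Signals were normalised to pre-quench Cy3 and to control variants. Melting temperature and folding enthalpy came from bootstrapped two-state fits, inverse-variance combined over four replicates. Fitted temperatures were raised by 9.35 °C to match UV melts.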

[2] = folding enthalpy; higher = less favourable; fluorescence melt of hairpins on a sequencing array, two-state fit; details: sodium 0.088 M
How it was run: as §1

Sequence	Tm [1] [°C]	folding enthalpy [2] [kcal/mol]
GCCTCGCGAAAGCGTAGC ((..(((....)))..))	44	-11.8
GCCTCGCGAAAGCGTTGC ((..(((....)))..))	39.9	-15.7
GCCTCGGGAAACCGAGAC (.(((((....))))).)	46.2	-15.8
GCCTCTCCGAAAGGAGGC (((..(((....))))))	52.9	-12.4
GCCTCTCGAAAGAGGGC (((.(((....))))))	54.4	-30.6
GCCTCTCGAAAGAGGGGC (((.(((....))).)))	63.2	-34.1
GCCTGACCGAAAGGTGGC (((..(((....))))))	51.2	-23.4
GCCTGACGAAAGTCCGGC (((.(((....))).)))	56.7	-41.4
GCCTGAGGAAACTCAGAC (.(((((....))))).)	40.7	-16.7
GCCTGATCGAAAGATGGC (((..(((....))))))	41.9	-25.2
GCCTGCCGAAAGGCCGGC (((.(((....))).)))	64.3	-22.4
GCCTGCGAAAGCACAGGC ((((((....)))..)))	55.5	-24
GCCTGCGAAAGCATTGGC ((((((....)))..)))	50.9	-21.2
GCCTGCTCGAAAGAGGGC (((..(((....))))))	44.5	-15.7
GCCTGGACGAAAGTCGGC (((..(((....))))))	51.2	-22.6
GCCTGGCGAAAGCAACGC ((.(.((....)).).))	23.9	-4.54
GCCTGGCGAAAGCCCCGC ((..(((....)))..))	36.3	-8.33
GCCTGGCGAAAGCGAAGC ((.(.((....)).).))	31.9	-7.77
GCCTGGCGAAAGCGATGC ((.(.((....)).).))	37	-6.61
GCCTGGCGAAAGCGTGGC (((..((....))..)))	58.9	-24.3
GCCTGTGGAAACATAGGC ((((.((....)).))))	52.4	-42.2
GCCTGTTCGAAAGAAGGC (((..(((....))))))	38.8	-25.6
GCCTTACGAAAGTAGGC (((.(((....))))))	54.2	-29.1
GCCTTAGGAAACTAAGGC (((((((....)))))))	60.3	-37

Sequence	Tm [1] [°C]	folding enthalpy [2] [kcal/mol]
GCCTTCACGAAAGTGGGC (((..(((....))))))	46.6	-18.6
GCCTTCCGAAAGGACGGC (((.(((....))).)))	57.3	-41.6
GCCTTCCGAAAGGAGGGC (((.(((....))).)))	62.2	-37
GCCTTCGAAAGAAACGGC ((((((....)))..)))	36.2	-23.7
GCCTTCGAAAGAACGGC ((((((....))).)))	48.2	-29.2
GCCTTGCGAAAGCACTGC ((..(((....)))..))	40.3	-8.58
GCCTTGCGAAAGCCCGGC (((..((....))..)))	41.8	-23.2
GCCTTGCGAAAGCGATGC ((.(.((....)).).))	47.4	-11.3
GCCTTGCGAAAGCTAAGC ((.(.((....)).).))	45.8	-9.38
GCCTTGGGAAACCAAGAC (.(((((....))))).)	38.7	-19.3
GCCTTGGGAAACTGAGGC ((((..(....)..))))	45.1	-29.9
GCCTTTACGAAAGTAGGC (((..(((....))))))	43.5	-28.7
GCCTTTCCGAAAGGAGGC (((..(((....))))))	44.6	-19.9
GCCTTTGCGAAAGCAGGC (((..(((....))))))	50.3	-20.9
GCCTTTGGAAACAAGGGC (((.(((....))).)))	48.9	-40.2
GCCTTTTCGAAAGAAGGC (((..(((....))))))	42.7	-30.4
GCGAAAAATCGC ((((....))))	36.2	-9.87
GCGAAAACGAAAGTTCGC (((..(((....))))))	51.6	-30.4
GCGAAAATTCGC ((((....))))	47.8	-18.6
GCGAAACTCGC ((((...))))	47.4	-18.9
GCGAAAGAAATTTCGC ((((((....))))))	55	-34
GCGAAAGCGAAAGCTCGC (((..(((....))))))	56.3	-24.2
GCGAAAGGAAACTTCCGC (((.(((....))).)))	42.5	-27.1
GCGAAATATCGC ((((....))))	45.2	-18.6

Sequence	Tm [1] [°C]	folding enthalpy [2] [kcal/mol]
GCGAACGAAAGTTATCGC ((((((....)))..)))	44.1	-23.1
GCGAACGAAAGTTCCGC ((((((....))).)))	54	-29.9
GCGAACGGAAACGTTTGC ((.((((....)))).))	56.4	-46.8
GCGAACTCTCGC ((((....))))	46.8	-24.8
GCGAACTGTCGC ((((....))))	45.5	-21.4
GCGAACTTCGC ((((...))))	48.5	-17.3
GCGAAGAAATTCGC (((((....)))))	55.5	-28.3
GCGAAGAGTCGC ((((....))))	48.4	-11.8
GCGAAGATCGC ((((...))))	49.5	-13.7
GCGAAGCCTCGC ((((....))))	50.6	-8.82
GCGAAGCGAAAGCCACGC (((..((....))..)))	42.5	-8.54
GCGAAGCGAAAGCGTGGC ((.(.((....)).).))	47.3	-10.5
GCGAAGCGAAAGCGTTGC ((.(.((....)).).))	47.7	-12.4
GCGAAGCGAAAGCTACGC (((.(((....))).)))	55	-40.4
GCGAAGCGAAAGCTATGC ((..(((....)))..))	40.7	-7.44
GCGAAGCGAAAGCTCGGC ((..(((....)))..))	43.5	-8.3
GCGAAGCGAAAGCTCTGC ((..(((....)))..))	39.7	-7.9
GCGAAGGCTCGC ((((....))))	46.9	-14.4
GCGAAGTCGAAAGACCGC (((..(((....))))))	52.5	-26.9
GCGAATAATCGC ((((....))))	46.2	-14
GCGAATAGTCGC ((((....))))	44.7	-17.4
GCGAATCCGAAAGGACGC (((..(((....))))))	48.7	-26.1
GCGAATCTTCGC ((((....))))	52.8	-28
GCGAATGTCGC ((((...))))	46.7	-17.6

Sequence	Tm [1] [°C]	folding enthalpy [2] [kcal/mol]
GCGACAACGAAAGTTCGC (((..(((....))))))	49.4	-28.6
GCGACAAGTCGC ((((....))))	58	-30
GCGACACCGAAAGGTCGC (((..(((....))))))	61.1	-34.6
GCGACACGTCGC ((((....))))	61.4	-28.3
GCGACAGCGAAAGCTCGC (((..(((....))))))	46.7	-14.6
GCGACAGGAAACTGCCGC (((.(((....))).)))	55.9	-46.4
GCGACATCTCGC ((((....))))	46.5	-24.2
GCGACCGAAAGGTAACGC ((((((....)))..)))	51.9	-29.6
GCGACCGAAAGGTCACGC ((((((....)))..)))	61.1	-16.9
GCGACCGAAAGGTCCGC ((((((....))).)))	66.4	-18.5
GCGACCGAAAGGTGGCGC ((((((....)))..)))	66.9	-31.5
GCGACGACTCGC ((((....))))	45.8	-17
GCGACGCCGAAAGGCCGC (((..(((....))))))	58.1	-19.1
GCGACGCCTCGC ((((....))))	50.1	-16.9
GCGACGCGAAAGCCCCGC (((..((....))..)))	44.4	-15.2
GCGACGCGAAAGCCGCGC (((..((....))..)))	67.1	-23.6
GCGACGCGAAAGCTGCGC (((..((....))..)))	61.9	-23.7
GCGACGCGAAAGCTTAGC ((.(.((....)).).))	48.9	-24.8
GCGACGCTCGC ((((...))))	50	-15.3
GCGACGGATCGC ((((....))))	46.8	-14.9
GCGACGGGAAACCGCCGC (((.(((....))).)))	64.2	-45.2
GCGACGTATCGC ((((....))))	50.5	-14.6
